# Screening results (PubChem)
# TRPC4 act – opens the mouse TRPC4 cation channel; Q9QUQ5; HEK293 TRPC4beta/mu-opioid, Fluo4 calcium fluorescence; hits give high values; B-score at 10 µM; 310,000 tested, 0.49% active;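 active = B-score above 5 SD of library B-scores, and initial fluorescence ratio not above library mean plus 5 SD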;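 note: positive B-score marks a calcium rise read as TRPC4 activation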
#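 Assay system: HEK293 stable line with TRPC4beta plus mu-opioid receptor. Times: dye 45 min RT, read 110 s. Measured by: kinetic Fluo4 calcium fluorescence. Measure: B score of integrated ratio. Controls: assay buffer as low control, maximal DAMGO as high control.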
# TRPC6 inh – mouse TRPC6 channel inhibition. B-score at 10 µM. HEK293-TRPC6, membrane potential dye, ACh-evoked depolarization; hits give low values. 310,000 tested, 1.1% active. Q61143;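 active = B-score under library mean minus 3 SD, initial fluorescence not abnormally high, positive integrated signal ratio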;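 note: B-score derived from integrated fluorescence ratio over the kinetic read; more negative B-score means stronger inhibition of depolarization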
# TRPC4 PAM – allosterically enhances the mouse TRPC4 cation channel; AID 2227; B-score at 10 µM; HEK293 TRPC4beta/mu-opioid, DAMGO EC20, Fluo-4 Ca2+ flux; hits give high values; Q9QUQ5; 310,000 tested, 0.42% active;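 active = B-score of calcium response area above 5 SD of library B-scores, with initial fluorescence ratio within 5 SD of library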;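 note: B-score of integrated fluorescence ratio over time as area under calcium response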
# TRPC6 act – activators of mouse TRPC6 channel; Q61143; HEK293-TRPC6 membrane potential dye fluorescence; hits give high values; B-score at 10 µM; 310,000 tested, 0.13% active; AID 2550;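 active = B-score of the integrated fluorescence ratio above library mean plus 3 SD, and starting fluorescence ratio within library mean plus 5 SD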;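 note: higher score means more depolarization so channel activation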
# TRPC4 inh – inhibitors of mouse TRPC4 channel; Q9QUQ5; HEK293 TRPC4beta/mu-opioid, DAMGO-evoked Fluo4 calcium flux; hits give low values; B-score at 10 µM; 300,000 tested, 0.39% active; AID 2247;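 active = B-score over 3 SD under the library average, no early fluorescence shift, positive overall ratio signal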
#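 Material: HEK293 cells with stable TRPC4beta plus mu-opioid receptor expression; probe or stimulus: DAMGO in two steps, submaximal then maximal; technique: Fluo4 calcium fluorescence by kinetic imaging, 5 s 1 Hz baseline; measure: integrated fluorescence ratio relative to baseline, converted to per-well B score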
# * hit, by the source's call; i = inactive. The list is not random: actives were taken first. Their share in the collection is about 2.3%.
SMILES,TRPC4 act,TRPC6 inh,TRPC4 PAM,TRPC6 act,TRPC4 inh
Cc1ccc(CN2C3CCCC2CC(NC(=S)NCc2ccccc2)C3)cc1 (centres undefined),i,i,i,i,-8*
O=C(c1ccc2c3c(cccc13)CC2)C1CCCN(Cc2ncc[nH]2)C1 (centres undefined),46*,i,i,i,i
C[n+]1c(-c2ccccc2)cc(-c2ccc(Cl)cc2)cc1-c1ccccc1,i,i,i,i,i
CCc1ccc(OCCCN=C(C)c2c(O)n(C)c(=O)n(C)c2=O)cc1,i,i,16*,i,i
COCCNC(=O)c1ccc(N2CC3CC(C2)c2cccc(=O)n2C3)c([N+](=O)[O-])c1 (centres undefined),i,i,i,i,i
COc1ccc(C[C@@H]2c3cc(O)c(OC)cc3CCN2C)cc1O,i,i,17*,i,i
CCc1ccc(CNCCc2ccc(F)cc2)cc1,i,i,i,i,i
O=c1[nH]c(=O)n(Cc2ccc(F)cc2)c(O)c1C=NCCCO,57*,i,i,i,-5*
Cc1ccc(Oc2cc(NN3CCCCC3)c([N+](=O)[O-])cc2[N+](=O)[O-])c([N+](=O)[O-])c1,i,i,i,i,i
COc1ccc(CC2c3cc(OC)c(OC)cc3CCN2C)cc1OC (centres undefined),i,i,i,i,i
O=C(c1ccc(Cl)cc1)C1CCCN(Cc2ccc3ncccc3c2)C1 (centres undefined),80*,i,i,i,i
COP(=O)(OC)C(NS(=O)(=O)c1ccccc1)C(Cl)(Cl)Cl (centres undefined),i,i,i,i,i
CCOC(=O)C1(c2ccccc2)CCN(CCC(=O)Nc2ccccc2OC)CC1,50*,i,i,i,i
Clc1ccc(CCNCc2ccncc2)c(Cl)c1,50*,i,i,i,i
CCN(CC)P(=O)(/C=C(\Cl)c1ccccc1)/C=C(\Cl)c1ccccc1,i,i,17*,i,i
N#Cc1cc(F)c(N2CCNCC2)cc1Cl,i,i,i,i,i
CCc1cc(=O)oc2c(C)c(OCC(=O)N3C[C@H]4C[C@@H](C3)c3cccc(=O)n3C4)ccc12,i,i,i,i,i
CN(C)c1ccc(-[n+]2c(-c3ccccc3)cc(-c3ccccc3)cc2-c2ccccc2)cc1,i,i,11*,i,i
O=C(c1ccc2c3c(cccc13)CC2)C1CCCN(CC2CC2)C1 (centres undefined),158*,i,i,i,i
CN(C)C1(CNC(=O)c2ccc(Cl)c(S(=O)(=O)NCc3ccco3)c2)CCCCC1,73*,i,i,i,i
CC/C(=C\C=C\[C@@H]1C=C[C@@H]2CCC[C@H]2[C@@H]1C(=O)c1ccc[nH]1)[C@@H]1O[C@@H]([C@@H](C)C(=O)O)CC[C@@H]1C,67*,i,i,i,i
O=C(Cn1ncn2c(cc3cc(F)ccc32)c1=O)N1CCC2(CC1)OCCO2,i,i,i,i,i
CN1CCN(CC#CCOc2ccc(Cl)cc2)CC1,i,i,i,i,i
Cc1ccc(C)c(-n2c(C)nc3ccccc3c2=O)c1,i,i,i,i,i
C[N+]1(CCC(C(N)=O)(c2ccccc2)c2ccccc2)CCCCC1,i,-9.7*,i,i,i
SMILES,TRPC4 act,TRPC6 inh,TRPC4 PAM,TRPC6 act,TRPC4 inh
C=C(C)[C@@]12OC3(c4ccccc4)O[C@@H]1C1[C@@H]4O[C@]4(CO)[C@@H](O)[C@]4(O)C(=O)C(C)=C[C@H]4[C@@]1(O3)[C@H](C)[C@H]2OC(=O)/C=C/C=C/c1ccccc1 (some centres undefined),i,i,i,i,-6*
Cc1ccc(N2C(=O)CC(=O)NC2=O)cc1Cl,i,i,i,i,i
COc1ccccc1N1C(=O)CC(=O)NC1=O,i,i,i,i,i
COc1ccc(C(CNC(=O)c2ccc3c(c2)CCC3)N(C)C)cc1 (centres undefined),209*,i,i,i,i
CCOC(=O)c1cccc(-[n+]2c(-c3ccccc3)cc(-c3ccccc3)cc2-c2ccccc2)c1,i,i,i,i,i
CCCCn1c(N)c(C(=O)NCCN2CCOCC2)c2nc3ccccc3nc21,i,i,i,i,i
COc1ccc(CNCCc2cccc(F)c2)c2ccccc12,57*,i,i,i,i
CC(=NCC1CCCO1)c1c(O)n(C)c(=O)n(C)c1=O (centres undefined),i,i,i,i,i
CCc1nccc2c1[nH]c1ccccc12,i,i,i,i,-6*
O=[N+]([O-])c1cc2c(cc1CNCCc1ccc3c(c1)OCO3)OCO2,90*,i,i,i,-8*
CN(C)C(CNC(=O)Cc1c(Cl)cccc1Cl)c1ccccc1 (centres undefined),219*,i,i,i,i
Cc1ccc(-c2cc(-c3ccc(C)cc3)[n+](C)o2)cc1,i,i,i,i,i
CCN1C[C@]2(OC(=O)c3ccccc3NC(C)=O)CCC(OC)C34C5C[C@H]6C(OC)[C@]5(O)[C@](O)(C[C@@H]6OC)C(C[C@@H]32)[C@H]14 (some centres undefined),i,i,i,i,i
Cc1cc(NCCN)nc2ccccc12,i,i,28*,i,i
O=c1c2ccc(Cl)cc2[nH]c(=S)n1-c1cccnc1,i,i,i,i,i
O=c1[nH]c(=O)n(C2CCCCCC2)c(O)c1C=NCc1cccnc1,i,i,i,i,i
Clc1ccc(OCC#CCN2CCCC2)cc1,i,i,24*,i,i
CC(O)CNc1ccc([N+](=O)[O-])c2cccnc12 (centres undefined),i,i,i,i,i
CCOC(=O)C1(CCc2ccccc2)CCN(Cc2ccc(NC(C)=O)cc2)CC1,104*,i,i,i,i
CC1CCCC(C)N1/N=C/c1c[nH]c2ccc(Br)cc12 (centres undefined),i,i,34*,i,i
C/C=C(\C)C(=O)OC1C(C)=C2C(C1OC(=O)CCCCC)C(C)(OC(C)=O)CC(OC(=O)CCC)C1(O)C2OC(=O)C1(C)O (centres undefined),71*,-5.8*,i,i,i
Cc1c(Br)c(=O)oc2cc(OCC(=O)N3C[C@H]4C[C@@H](C3)c3cccc(=O)n3C4)ccc12,i,i,i,i,i
CCN(CC)c1ccc(CNCCc2ccc(F)cc2)cc1,51*,i,i,i,i
CC1=C(C(=O)OC(C)C)[C@]2(C(=O)N(CC(N)=O)c3ccccc32)C(C#N)=C(N)O1,i,i,i,i,i
